From ChEMBL document CHEMBL1681721, “Synthesis, in vitro antimalarial and cytotoxicity of artemisinin-aminoquinoline hybrids” (Bioorg Med Chem Lett, 2011)

System: Plasmodium falciparum
Assay: Antiplasmodial activity against chloroquine-sensitive Plasmodium falciparum D10 by lactate dehydrogenase assay
Type: functional, organism-based
Conditions: not given
Outline: (§1)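 IC50s measured in vitro against P. falciparum D10 (chloroquine-sensitive) and Dd2 (chloroquine-resistant). Compounds insoluble in the test medium were added as suspensions in DMSO. Chloroquine served as the reference antimalarial. Values are averages over n data sets.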

| Compound | IC50 [nM] |
| --- | --- |
| C[C@H]1[C@@H](OCCNCCNc2ccnc3cc(Cl)ccc23)O[C@@H]2O[C@@]3(C)CC[C@H]4[C@H](C)CC[C@@H]1[C@@]24OO3.O=C(O)C(=O)O | 21.5 |
| C[C@H]1[C@@H](OCCNCCCNc2ccnc3cc(Cl)ccc23)O[C@@H]2O[C@@]3(C)CC[C@H]4[C@H](C)CC[C@@H]1[C@@]24OO3.O=C(O)C(=O)O | 14.3 |
| CC(CNc1ccnc2cc(Cl)ccc12)NCCO[C@H]1O[C@@H]2O[C@@]3(C)CC[C@H]4[C@H](C)CC[C@@H]([C@H]1C)[C@@]24OO3 (stereo not given in full) | 12.2 |
| C[C@H]1[C@@H](OCCNCCCNc2ccnc3cc(Cl)ccc23)O[C@@H]2O[C@@]3(C)CC[C@H]4[C@H](C)CC[C@@H]1[C@@]24OO3 | 118 |
| C[C@H]1[C@@H](OCCN2CCN(CCNc3ccnc4cc(Cl)ccc34)CC2)O[C@@H]2O[C@@]3(C)CC[C@H]4[C@H](C)CC[C@@H]1[C@@]24OO3.O=C(O)C(=O)O | 29 |
| C[C@H]1[C@@H](OCCN2CCN(CCNc3ccnc4cc(Cl)ccc34)CC2)O[C@@H]2O[C@@]3(C)CC[C@H]4[C@H](C)CC[C@@H]1[C@@]24OO3 | 201 |
| C[C@H]1[C@@H](OCCNCCNc2ccnc3cc(Cl)ccc23)O[C@@H]2O[C@@]3(C)CC[C@H]4[C@H](C)CC[C@@H]1[C@@]24OO3 | 84.6 |
| C[C@H]1[C@@H](OCCNc2ccc(Nc3ccnc4cc(Cl)ccc34)cc2)O[C@@H]2O[C@@]3(C)CC[C@H]4[C@H](C)CC[C@@H]1[C@@]24OO3 | 30.4 |

Same assay, conditions: Plasmodium falciparum, D10

| Compound | IC50 [nM] |
| --- | --- |
| CC(CNc1ccnc2cc(Cl)ccc12)NCCO[C@H]1O[C@@H]2O[C@@]3(C)CC[C@H]4[C@H](C)CC[C@@H]([C@H]1C)[C@@]24OO3.O=C(O)C(=O)O (stereo not given in full) | 14.9 |
| C[C@H]1[C@@H](OCCNc2ccc(Nc3ccnc4cc(Cl)ccc34)cc2)O[C@@H]2O[C@@]3(C)CC[C@H]4[C@H](C)CC[C@@H]1[C@@]24OO3.O=C(O)C(=O)O | 17.2 |
| C[C@H]1[C@@H](OCCN2CCN(c3ccnc4cc(Cl)ccc34)CC2)O[C@@H]2O[C@@]3(C)CC[C@H]4[C@H](C)CC[C@@H]1[C@@]24OO3 | 30.7 |

System: Plasmodium falciparum
Assay: Antiplasmodial activity against chloroquine-resistant Plasmodium falciparum Dd2 by lactate dehydrogenase assay
Type: functional, organism-based
Conditions: not given
Outline: as §1

| Compound | IC50 [nM] |
| --- | --- |
| C[C@H]1[C@@H](OCCNCCNc2ccnc3cc(Cl)ccc23)O[C@@H]2O[C@@]3(C)CC[C@H]4[C@H](C)CC[C@@H]1[C@@]24OO3.O=C(O)C(=O)O | 25.7 |
| C[C@H]1[C@@H](OCCNCCCNc2ccnc3cc(Cl)ccc23)O[C@@H]2O[C@@]3(C)CC[C@H]4[C@H](C)CC[C@@H]1[C@@]24OO3.O=C(O)C(=O)O | 19.8 |
| CC(CNc1ccnc2cc(Cl)ccc12)NCCO[C@H]1O[C@@H]2O[C@@]3(C)CC[C@H]4[C@H](C)CC[C@@H]([C@H]1C)[C@@]24OO3 (stereo not given in full) | 17.1 |
| C[C@H]1[C@@H](OCCNc2ccc(Nc3ccnc4cc(Cl)ccc34)cc2)O[C@@H]2O[C@@]3(C)CC[C@H]4[C@H](C)CC[C@@H]1[C@@]24OO3.O=C(O)C(=O)O | 30.2 |
| C[C@H]1[C@@H](OCCNCCCNc2ccnc3cc(Cl)ccc23)O[C@@H]2O[C@@]3(C)CC[C@H]4[C@H](C)CC[C@@H]1[C@@]24OO3 | 183 |
| C[C@H]1[C@@H](OCCN2CCN(CCNc3ccnc4cc(Cl)ccc34)CC2)O[C@@H]2O[C@@]3(C)CC[C@H]4[C@H](C)CC[C@@H]1[C@@]24OO3.O=C(O)C(=O)O | 29.2 |
| C[C@H]1[C@@H](OCCN2CCN(CCNc3ccnc4cc(Cl)ccc34)CC2)O[C@@H]2O[C@@]3(C)CC[C@H]4[C@H](C)CC[C@@H]1[C@@]24OO3 | 276 |
| C[C@H]1[C@@H](OCCNCCNc2ccnc3cc(Cl)ccc23)O[C@@H]2O[C@@]3(C)CC[C@H]4[C@H](C)CC[C@@H]1[C@@]24OO3 | 153 |
| C[C@H]1[C@@H](OCCNc2ccc(Nc3ccnc4cc(Cl)ccc34)cc2)O[C@@H]2O[C@@]3(C)CC[C@H]4[C@H](C)CC[C@@H]1[C@@]24OO3 | 69.2 |

Same assay, conditions: Plasmodium falciparum, Dd2

| Compound | IC50 [nM] |
| --- | --- |
| CC(CNc1ccnc2cc(Cl)ccc12)NCCO[C@H]1O[C@@H]2O[C@@]3(C)CC[C@H]4[C@H](C)CC[C@@H]([C@H]1C)[C@@]24OO3.O=C(O)C(=O)O (stereo not given in full) | 20.8 |
| C[C@H]1[C@@H](OCCN2CCN(c3ccnc4cc(Cl)ccc34)CC2)O[C@@H]2O[C@@]3(C)CC[C@H]4[C@H](C)CC[C@@H]1[C@@]24OO3 | 68.5 |

System: Plasmodium falciparum
Assay: Resistance index, ratio of IC50 for chloroquine-resistant Plasmodium falciparum Dd2 to IC50 for chloroquine-sensitive Plasmodium falciparum D10
Type: functional
Conditions: not given
Outline: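 Calculated as IC50 (Dd2) / IC50 (D10), using IC50s from the parallel in vitro assays on both P. falciparum strains.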

| Compound | Ratio IC50 |
| --- | --- |
| C[C@H]1[C@@H](O)O[C@@H]2O[C@@]3(C)CC[C@H]4[C@H](C)CC[C@@H]1[C@@]24OO3 [ARTENIMOL] | 0.4 |
| CC(CNc1ccnc2cc(Cl)ccc12)NCCO[C@H]1O[C@@H]2O[C@@]3(C)CC[C@H]4[C@H](C)CC[C@@H]([C@H]1C)[C@@]24OO3.O=C(O)C(=O)O (stereo not given in full) | 1 |
| C[C@H]1[C@@H](OCCNCCNc2ccnc3cc(Cl)ccc23)O[C@@H]2O[C@@]3(C)CC[C@H]4[C@H](C)CC[C@@H]1[C@@]24OO3.O=C(O)C(=O)O | 1 |
| C[C@H]1[C@@H](OCCNCCCNc2ccnc3cc(Cl)ccc23)O[C@@H]2O[C@@]3(C)CC[C@H]4[C@H](C)CC[C@@H]1[C@@]24OO3.O=C(O)C(=O)O | 1 |
| CC(CNc1ccnc2cc(Cl)ccc12)NCCO[C@H]1O[C@@H]2O[C@@]3(C)CC[C@H]4[C@H](C)CC[C@@H]([C@H]1C)[C@@]24OO3 (stereo not given in full) | 1 |
| C[C@H]1[C@@H](OCCNc2ccc(Nc3ccnc4cc(Cl)ccc34)cc2)O[C@@H]2O[C@@]3(C)CC[C@H]4[C@H](C)CC[C@@H]1[C@@]24OO3.O=C(O)C(=O)O | 2 |
| C[C@H]1[C@@H](OCCN2CCN(c3ccnc4cc(Cl)ccc34)CC2)O[C@@H]2O[C@@]3(C)CC[C@H]4[C@H](C)CC[C@@H]1[C@@]24OO3 | 2 |
| C[C@H]1[C@@H](OCCNCCCNc2ccnc3cc(Cl)ccc23)O[C@@H]2O[C@@]3(C)CC[C@H]4[C@H](C)CC[C@@H]1[C@@]24OO3 | 2 |
| C[C@H]1[C@@H](OCCN2CCN(CCNc3ccnc4cc(Cl)ccc34)CC2)O[C@@H]2O[C@@]3(C)CC[C@H]4[C@H](C)CC[C@@H]1[C@@]24OO3.O=C(O)C(=O)O | 1 |
| C[C@H]1[C@@H](OCCN2CCN(CCNc3ccnc4cc(Cl)ccc34)CC2)O[C@@H]2O[C@@]3(C)CC[C@H]4[C@H](C)CC[C@@H]1[C@@]24OO3 | 1 |
| C[C@H]1[C@@H](OCCNCCNc2ccnc3cc(Cl)ccc23)O[C@@H]2O[C@@]3(C)CC[C@H]4[C@H](C)CC[C@@H]1[C@@]24OO3 | 2 |
| C[C@H]1[C@@H](OCCNc2ccc(Nc3ccnc4cc(Cl)ccc34)cc2)O[C@@H]2O[C@@]3(C)CC[C@H]4[C@H](C)CC[C@@H]1[C@@]24OO3 | 2 |

System: CHO
Assay: Cytotoxicity against CHO cells by MTT assay
Type: cell-based, Cricetulus griseus
Conditions: Cricetulus griseus, CHO
Outline: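 MTT viability assay on Chinese hamster ovary (CHO) cells, with emetine as the reference drug. IC50 is the average of n data sets.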

| Compound | IC50 [nM] |
| --- | --- |
| CC[C@H]1CN2CCc3cc(OC)c(OC)cc3[C@@H]2C[C@@H]1C[C@H]1NCCc2cc(OC)c(OC)cc21 [EMETINE] | 190 |
| CC(CNc1ccnc2cc(Cl)ccc12)NCCO[C@H]1O[C@@H]2O[C@@]3(C)CC[C@H]4[C@H](C)CC[C@@H]([C@H]1C)[C@@]24OO3.O=C(O)C(=O)O (stereo not given in full) | 2750 |
| C[C@H]1[C@@H](OCCNc2ccc(Nc3ccnc4cc(Cl)ccc34)cc2)O[C@@H]2O[C@@]3(C)CC[C@H]4[C@H](C)CC[C@@H]1[C@@]24OO3.O=C(O)C(=O)O | 35200 |
| C[C@H]1[C@@H](OCCN2CCN(c3ccnc4cc(Cl)ccc34)CC2)O[C@@H]2O[C@@]3(C)CC[C@H]4[C@H](C)CC[C@@H]1[C@@]24OO3 | 5920 |
| C[C@H]1[C@@H](OCCN2CCN(CCNc3ccnc4cc(Cl)ccc34)CC2)O[C@@H]2O[C@@]3(C)CC[C@H]4[C@H](C)CC[C@@H]1[C@@]24OO3.O=C(O)C(=O)O | 2320 |

Same assay, conditions: cho

| Compound | IC50 [nM] |
| --- | --- |
| C[C@H]1[C@@H](OCCNCCNc2ccnc3cc(Cl)ccc23)O[C@@H]2O[C@@]3(C)CC[C@H]4[C@H](C)CC[C@@H]1[C@@]24OO3.O=C(O)C(=O)O | 1640 |
| C[C@H]1[C@@H](OCCNCCCNc2ccnc3cc(Cl)ccc23)O[C@@H]2O[C@@]3(C)CC[C@H]4[C@H](C)CC[C@@H]1[C@@]24OO3.O=C(O)C(=O)O | 170 |
| CC(CNc1ccnc2cc(Cl)ccc12)NCCO[C@H]1O[C@@H]2O[C@@]3(C)CC[C@H]4[C@H](C)CC[C@@H]([C@H]1C)[C@@]24OO3 (stereo not given in full) | 3390 |
| C[C@H]1[C@@H](OCCNCCCNc2ccnc3cc(Cl)ccc23)O[C@@H]2O[C@@]3(C)CC[C@H]4[C@H](C)CC[C@@H]1[C@@]24OO3 | 37300 |
| C[C@H]1[C@@H](OCCNCCNc2ccnc3cc(Cl)ccc23)O[C@@H]2O[C@@]3(C)CC[C@H]4[C@H](C)CC[C@@H]1[C@@]24OO3 | 33000 |

System: not listed separately
Assay: Selectivity index, ratio of IC50 for CHO cells to IC50 for chloroquine-sensitive Plasmodium falciparum D10
Type: toxicity, cell-based
Conditions: hamster, CHO cells; read-out: Selectivity Index
Outline: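 Calculated as IC50 (CHO, MTT assay) / IC50 (P. falciparum D10), using IC50s measured in this work.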

| Compound | selectivity ratio |
| --- | --- |
| CC(CNc1ccnc2cc(Cl)ccc12)NCCO[C@H]1O[C@@H]2O[C@@]3(C)CC[C@H]4[C@H](C)CC[C@@H]([C@H]1C)[C@@]24OO3 (stereo not given in full) | 279 |
| C[C@H]1[C@@H](OCCNc2ccc(Nc3ccnc4cc(Cl)ccc34)cc2)O[C@@H]2O[C@@]3(C)CC[C@H]4[C@H](C)CC[C@@H]1[C@@]24OO3.O=C(O)C(=O)O | 2040 |
| C[C@H]1[C@@H](OCCN2CCN(c3ccnc4cc(Cl)ccc34)CC2)O[C@@H]2O[C@@]3(C)CC[C@H]4[C@H](C)CC[C@@H]1[C@@]24OO3 | 193 |
| C[C@H]1[C@@H](OCCN2CCN(CCNc3ccnc4cc(Cl)ccc34)CC2)O[C@@H]2O[C@@]3(C)CC[C@H]4[C@H](C)CC[C@@H]1[C@@]24OO3.O=C(O)C(=O)O | 80 |

Same assay, conditions: hamster, cho

| Compound | Selectivity Index |
| --- | --- |
| CC(CNc1ccnc2cc(Cl)ccc12)NCCO[C@H]1O[C@@H]2O[C@@]3(C)CC[C@H]4[C@H](C)CC[C@@H]([C@H]1C)[C@@]24OO3.O=C(O)C(=O)O (stereo not given in full) | 184 |
| C[C@H]1[C@@H](OCCNCCNc2ccnc3cc(Cl)ccc23)O[C@@H]2O[C@@]3(C)CC[C@H]4[C@H](C)CC[C@@H]1[C@@]24OO3.O=C(O)C(=O)O | 77 |
| C[C@H]1[C@@H](OCCNCCCNc2ccnc3cc(Cl)ccc23)O[C@@H]2O[C@@]3(C)CC[C@H]4[C@H](C)CC[C@@H]1[C@@]24OO3.O=C(O)C(=O)O | 12 |
| C[C@H]1[C@@H](OCCNCCCNc2ccnc3cc(Cl)ccc23)O[C@@H]2O[C@@]3(C)CC[C@H]4[C@H](C)CC[C@@H]1[C@@]24OO3 | 317 |
| C[C@H]1[C@@H](OCCNCCNc2ccnc3cc(Cl)ccc23)O[C@@H]2O[C@@]3(C)CC[C@H]4[C@H](C)CC[C@@H]1[C@@]24OO3 | 391 |

System: Plasmodium falciparum
Assay: Ratio of chloroquine IC50 to compound IC50 for chloroquine-resistant Plasmodium falciparum Dd2
Type: functional
Conditions: not given

| Compound | Ratio IC50 |
| --- | --- |
| CC(CNc1ccnc2cc(Cl)ccc12)NCCO[C@H]1O[C@@H]2O[C@@]3(C)CC[C@H]4[C@H](C)CC[C@@H]([C@H]1C)[C@@]24OO3.O=C(O)C(=O)O (stereo not given in full) | 7 |
| CC(CNc1ccnc2cc(Cl)ccc12)NCCO[C@H]1O[C@@H]2O[C@@]3(C)CC[C@H]4[C@H](C)CC[C@@H]([C@H]1C)[C@@]24OO3 (stereo not given in full) | 9 |
